Screening results deposited in PubChem BioAssay by several laboratories.
Hits are enriched below; roughly 2.2% of the tested compounds scored in any of these assays.
SKN-1 block = inhibitors of C. elegans SKN-1; C. elegans VP596 Pgst-4::GFP/RFP ratio, acrylamide-induced, 24 h; inhibition, % at 21.8 µM; 360,000 tested, 0.49% active; AID 624304;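 active means interference check ratio from 0.5 to 1.5 plus GFP to RFP signal ratio inhibition reaching or exceeding a fixed threshold, cut at about 30% in these data, passing the limit was not always enough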
KLK7 zymogen act = proKLK7 (human) activation, primary screen. AID 652039. purified proKLK7, EDANS-DABCYL substrate fluorescence; 100% is mature enzyme control, 0% vehicle. activation, % at 7 µM. P49862. 370,000 tested, 0.9% active;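 active means activation above the mean of all tested compounds plus 3 SD, computed per campaign excluding outliers beyond control limits, cut at about 13% in these data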
Tn6 DDE FP = disrupts Tn6 cyclic peptide binding to fibrin D-Dimer-E complex | P02675 | Fibrin DD(E) TRITC-Tn6 fluorescence polarization displacement | inhibition, % at 8.3 µM | 370,000 tested, 0.21% active | AID 720509;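 active means inhibition above a per-campaign cutoff: mean of compounds within control limits plus 3 SD, cut at about 15% in these data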;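 further: 0% = median of all compound wells on the plate and 100% = blocking peptide control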
Target sequence (P02675 whole entry, looked up): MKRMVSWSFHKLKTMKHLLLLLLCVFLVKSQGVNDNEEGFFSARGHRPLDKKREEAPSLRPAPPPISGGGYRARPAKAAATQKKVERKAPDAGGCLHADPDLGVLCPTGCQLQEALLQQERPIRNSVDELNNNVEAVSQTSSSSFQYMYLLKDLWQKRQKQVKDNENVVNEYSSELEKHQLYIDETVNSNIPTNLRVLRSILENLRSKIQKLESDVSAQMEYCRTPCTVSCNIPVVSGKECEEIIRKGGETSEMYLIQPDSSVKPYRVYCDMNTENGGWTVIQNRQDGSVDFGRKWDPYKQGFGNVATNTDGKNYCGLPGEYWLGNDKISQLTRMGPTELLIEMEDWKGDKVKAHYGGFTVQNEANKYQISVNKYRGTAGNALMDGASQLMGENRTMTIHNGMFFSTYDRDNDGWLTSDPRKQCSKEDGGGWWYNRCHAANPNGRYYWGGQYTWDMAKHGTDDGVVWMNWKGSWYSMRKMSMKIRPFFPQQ
Neddylation inh = cullin neddylation inhibition; P61081+Q13564; TR-FRET cullin neddylation, biochemical; calls only at 25 µM; 360,000 tested, 0.58% active; AID 651699; in the data active means inhibition above about 36%
MT1-MMP act inh = inhibitors of human MT1-MMP activation | HT1080 RFP-PRO-GFP cells, GFP/RFP ratio fluorescence, overnight; percent of plate control window, DMSO zero | 360,000 tested, 0.061% active | P50281 | GFP/RFP ratio change, % at 20 µM;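 active means GFP/RFP ratio change of at least 30% with cell ATP level not reduced by more than half and red fluorescence within 50% of control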
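system = RFP-PRO-GFP reporter HT1080 cells | dosing = 20 µM single dose, 1% DMSO | timing = overnight cell settling, then overnight compound exposure, 37 °C, 5% CO2 | read-out basis = GFP/RFP fluorescence ratio | controls = DMSO and RFP-L50D-GFP cell wells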
Tn7 DDE FP = DD(E)-Tn7 binding inhibition, primary FP screen. inhibition, % at 8.3 µM. 370,000 tested, 0.13% active. AID 720508. FP displacement of FITC-Tn7 peptide from fibrin DD(E); 0% = median of compound wells per plate;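 active means inhibition above the mean of compounds falling within the control limits plus 3 SD of them, cut at about 14% in these data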;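 further: 0% = plate median of compound wells and 100% = 10 µM Aha-Tn7 peptide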
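Assay system: Fibrin-DD(E) protein isolated from polymerized human fibrin clots; read-out basis: percent inhibition; medium: Tris/NaCl/CaCl2 buffer, pH 7.8; signal: FP measurement; incubation: 10 min plus 3 h, room temperature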
proKLK7 act conf = proKLK7 activation, confirmation; shares compounds with KLK7 zymogen act; purified proKLK7, EDANS-DABCYL substrate fluorescence; scaled: vehicle 0, mature enzyme 100; activation, % at 7 µM; 3,200 tested, 68% active; AID 686949;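 active means activation, as change over the incubation, above the mean of all tested compounds plus 3 SD, cut at about 13% in these data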
EDANS interfere = counter-screen for kallikrein-7 activators: EDANS-DABCYL optical interference. shares compounds with KLK7 zymogen act. EDANS-DABCYL substrate fluorescence interference, no enzyme, 4 h; solvent 0%, active enzyme control 100%. activation, % at 7 µM. 3,200 tested, 80% active. AID 686952;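 active means activation above the all-compound mean plus 3 SD, ignoring values outside control-based bounds, cut at about 4.8% in these data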;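 further: value is the 4 h activation minus the activation read at time zero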
The depositor's hits bear a star; i = inactive; · = no result given.

SMILES	SKN-1 block	KLK7 zymogen act	Tn6 DDE FP	Neddylation inh	MT1-MMP act inh	Tn7 DDE FP	proKLK7 act conf	EDANS interfere
COc1ccc(CNCCCn2cnc(C(=O)Nc3ccc(C)c(C)c3)n2)cc1	-4	0	-9	i	4	-8	·	·
Cc1cc(=O)oc2cc(OC(=O)C3CCN(C(=O)c4ccc(F)cc4)CC3)ccc12	-12	14*	-3	·	2	0	427*	378*
COCCCNc1cc(C)nc2ccccc12	-15	0	3	i	4	7	·	·
CCOC(=O)Cn1c(=NC(=O)c2cc(-c3cccs3)nc3ccccc23)sc2cc(S(N)(=O)=O)ccc21	11	172*	4	i	-17	4	-2	-15
O=C(CSc1nc(-c2ccccc2)cs1)Nc1nccs1	4	0	-2	i	2	4	·	·
Nc1nc(N)c2c(ccc3nccc32)[nH]1	-4	195*	0	·	1	8	76*	81*
Fc1ccc(N2CCN(C3=Nc4cccc5cccc3c45)CC2)cc1	16	2	-3	i	-9	-6	·	·
COCCCNc1oc(-c2ccccc2Cl)nc1C#N	4	0	-2	i	4	-1	·	·
CCOc1ccccc1-c1cnc(NC)cn1	3	15*	1	·	1	2	31*	28*
CN1CCN(CCC(=O)N/N=C/c2ccccc2F)CC1	-10	-1	6	i	-4	-3	·	·
COc1ccc(CCNC(=O)Nc2nnc([C@H]3C[C@H](O)[C@@H](CO)O3)s2)cc1OC	3	0	2	i	-3	-9	·	·
O=C(Cc1ccsc1)OCC(=O)c1ccccc1	9	1	-6	i	2	8	·	·
CN(C)S(=O)(=O)c1cccc(C(=O)c2nccn2C)c1	-8	0	-6	i	0	-6	·	·
COc1ccc(N2CCN(C(=O)CS(=O)Cc3nc(-c4ccc(OC)c(OC)c4)oc3C)CC2)cc1 (stereo not drawn)	15	0	1	i	0	-1	·	·
COC(=O)c1ccccc1NC(=O)c1ccc2c(c1)CC(C)O2 (stereo not drawn)	9	-1	1	i	-5	6	·	·
CCc1cc(=O)oc2c(C)c(O)c(CN(C)C)cc12	7	65*	0	·	-1	8	58*	67*
COc1ccc(NC(=O)N2CCC(O)(c3cccnc3)CC2)c(OC)c1	-9	0	-5	i	-4	8	·	·
Nc1nc2ccccc2cc1S(=O)(=O)c1ccccc1	3	13*	8	·	4	4	7	10*
CCN(CC)CCCNc1oc(-c2cccc(Cl)c2)nc1C#N	17	41*	-1	·	-9	-1	9	18*
CCOC(=O)c1sc2nccc(N(C)C)c2c1N=CNOC	-12	0	-5	i	-2	-1	·	·
CCN(C(=O)COC(=O)c1[nH]c(=O)[nH]c(=O)c1N)c1ccccc1	-3	13*	7	i	-1	-2	24*	28*
O=C1CC(c2ccccc2F)c2cc3c(cc2N1)CCC3 (stereo not drawn)	6	0	-3	i	-5	1	·	·
COC(=O)c1sc2nc(C)cc(C)c2c1N	-6	1	-7	·	8	-2	·	·
COc1cccc(NC(=O)Nc2nc3ncccn3c2-c2ccc(F)c(F)c2)c1	·	4	-2	·	·	12	·	·
CCOC(=O)c1c(CN(CC)CC)oc2cc(Br)c(O)cc12	-8	0	-9	i	7	3	·	·
SMILES	SKN-1 block	KLK7 zymogen act	Tn6 DDE FP	Neddylation inh	MT1-MMP act inh	Tn7 DDE FP	proKLK7 act conf	EDANS interfere
CNC(=O)c1cc2c(cn1)[nH]c1ccccc12	-8	32*	2	·	3	-1	7	4.4*
O=[N+]([O-])c1ccc(O)c(C=Nc2ccc3nc(-c4ccccc4)[nH]c3c2)c1	-1	65*	-2	·	8	1	57*	63*
CN(C(=O)C1CCOC1)c1nnc(-c2cnccn2)s1 (stereo not drawn)	-7	29*	-3	i	-13	-1	26*	26*
CC(NC(=O)CN(c1ccc(F)cc1)S(C)(=O)=O)c1ccccc1 (stereo not drawn)	16	0	0	i	-2	-1	·	·
O=C(CC(SCc1ccco1)c1ccc(O)cc1)c1cccs1 (stereo not drawn)	-6	25*	-4	i	-6	-3	16*	14*
COc1ccc(CCNC(=O)CC2SC(=NCCc3ccccc3)NC2=O)cc1 (stereo not drawn)	-2	1	5	i	3	3	·	·
CCOc1ccccc1N=c1oc2cc(O)ccc2cc1C(=O)NCC1CCCO1 (stereo not drawn)	15	88*	-5	·	1	-5	12	14*
O=C(CC(SCCO)c1ccc2c(c1)OCO2)c1cccs1 (stereo not drawn)	5	14*	1	i	-1	-5	26*	27*
Cc1ccc2nc(-c3ccc(SCC(=O)Nc4nnc(C)s4)nc3)[nH]c2c1	5	14*	11	·	4	-3	6	6.0*
COC(=O)c1nc2cc(C)ccn2c1F	-4	1	1	i	2	-5	·	·
c1coc(-c2nc3nc4ccccc4nc3n2CC2CCCO2)c1 (stereo not drawn)	17	22*	7	·	-40	-3	8	13*
C[C@]12c3[nH]c4cc(-c5ccco5)ccc4c3CCN1C(=O)[C@@H](CC(=O)NCCN1CCOCC1)C[C@@H]2C(=O)N1CCOCC1	-3	52*	-2	·	3	4	35*	51*
COC(=O)C1=CNC=C(C(=O)OC)C1c1ccccc1Cl	-9	66*	10	·	-6	6	65*	75*
CCOc1cc(S(=O)(=O)NCc2ccc(OC)cc2)c(OCC)cc1-n1cnnn1	1	1	6	i	-6	1	·	·
COc1cc(N)c(Br)cc1C(=O)O	-3	0	1	i	-3	7	·	·
Cc1sc(-c2ccccn2)nc1OC(=O)c1ccc(F)cc1F	4	14*	5	i	-2	2	23*	23*
O=C(O)CCC(=O)N1CCN(c2nc(-c3ccccc3)c3ccccc3n2)CC1	-6	32*	-1	·	1	-4	8	8.6*
